Experimental data from ChEMBL document CHEMBL5058577, “EUbOPEN Chemogenomics Library 2 (Multiplex)” (2022).

Tested on: HEK-293T
Assay: Multiplex assay against HEK293T
Assay type: toxicity, cell-based
Settings: human
Method in brief: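 On a CQ1 microscope at 37°C and 5% CO2, live cells were imaged after compound addition. They had been stained at seeding with Hoechst33342, BioTracker Green Microtubule Cytoskeleton Dye, MitoTracker Red and Annexin V Alexa Fluor 680. CellPathfinder machine-learning gating assigned cells to Hoechst high-intensity objects or normal cells, normal cells to healthy, pyknosed or fragmented nuclei, and pyknosed cells to mitotic or apoptotic. Tubulin, mitochondrial-mass and membrane-permeability phenotypes are per cents of healthy-nucleus cells.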

[1] = 12 h, 1 µM, compound concentration 1 uM, replicate 1
[2] = 12 h, 1 µM, compound concentration 1 uM, replicate 2
[3] = 12 h, 10 µM, compound concentration 10 uM, replicate 1
[4] = 12 h, 10 µM, compound concentration 10 uM, replicate 2
[5] = 24 h, 1 µM, compound concentration 1 uM, replicate 1
[6] = 24 h, 1 µM, compound concentration 1 uM, replicate 2
[7] = 24 h, 10 µM, compound concentration 10 uM, replicate 1
[8] = 24 h, 10 µM, compound concentration 10 uM, replicate 2
[9] = 48 h, 1 µM, compound concentration 1 uM, replicate 1
[10] = 48 h, 1 µM, compound concentration 1 uM, replicate 2
[11] = 48 h, 10 µM, compound concentration 10 uM, replicate 1
[12] = 48 h, 10 µM, compound concentration 10 uM, replicate 2

For COc1c(Nc2ccc(S(C)(=O)=O)nc2C)ncnc1OC1CCN(C(=O)OC(C)C)CC1 [ADP-597], the “Population Apoptotic (%)” value [1] was 29%, the “Population Fragmented Nuclei (%)” value [1] was 5% and the “Population Healthy Nuclei (%)” value [1] was 78%. For the same compound, the “Population Hoechst High Intensity Objects (%)” value [1] was 6%, the “Population Membrane Permeable-Phenotype (%)” value [1] was 0% and the “Population Mitochondria Different-Phenotype (%)” value [1] was 47%. For the same compound, the “Population Mitotic Cells (%)” value [1] was 70%, the “Population Normal (%)” value [1] was 93% and the “Population Pyknosed Nuclei (%)” value [1] was 16%. For the same compound, the “Population Tubulin-Different-Phenotype (%)” value [1] was 36%, the “Total Cell Count” value [1] was 430 and the “Population Apoptotic (%)” value [2] was 38%. The “Population Fragmented Nuclei (%)” value [2] was 4%, the “Population Healthy Nuclei (%)” value [2] was 80% and the “Population Hoechst High Intensity Objects (%)” value [2] was 3%. The “Population Mitochondria Different-Phenotype (%)” value [2] was 62%, the “Population Mitotic Cells (%)” value [2] was 62% and the “Population Normal (%)” value [2] was 96%. The “Population Pyknosed Nuclei (%)” value [2] was 14%, the “Population Tubulin-Different-Phenotype (%)” value [2] was 25% and the “Total Cell Count” value [2] was 347. For the same compound, the “Population Apoptotic (%)” value [3] was 47%, the “Population Fragmented Nuclei (%)” value [3] was 7% and the “Population Healthy Nuclei (%)” value [3] was 75%. The “Population Hoechst High Intensity Objects (%)” value [3] was 8%, the “Population Membrane Permeable-Phenotype (%)” value [3] was 0% and the “Population Mitochondria Different-Phenotype (%)” value [3] was 70%. For the same compound, the “Population Mitotic Cells (%)” value [3] was 52%, the “Population Normal (%)” value [3] was 91% and the “Population Pyknosed Nuclei (%)” value [3] was 17%. The “Population Tubulin-Different-Phenotype (%)” value [3] was 44%, the “Total Cell Count” value [3] was 302 and the “Population Healthy Nuclei (%)” value [4] was 72%. The “Population Hoechst High Intensity Objects (%)” value [4] was 25%, the “Population Mitochondria Different-Phenotype (%)” value [4] was 71% and the “Population Normal (%)” value [4] was 74%. The “Population Pyknosed Nuclei (%)” value [4] was 20%, the “Population Tubulin-Different-Phenotype (%)” value [4] was 36% and the “Total Cell Count” value [4] was 238. For the same compound, the “Population Apoptotic (%)” value [5] was 23%, the “Population Fragmented Nuclei (%)” value [5] was 7% and the “Population Healthy Nuclei (%)” value [5] was 81%. The “Population Hoechst High Intensity Objects (%)” value [5] was 2%, the “Population Membrane Permeable-Phenotype (%)” value [5] was 0% and the “Population Mitochondria Different-Phenotype (%)” value [5] was 20%. For the same compound, the “Population Mitotic Cells (%)” value [5] was 76%, the “Population Normal (%)” value [5] was 97% and the “Population Pyknosed Nuclei (%)” value [5] was 11%. The “Population Tubulin-Different-Phenotype (%)” value [5] was 16%, the “Total Cell Count” value [5] was 587 and the “Population Apoptotic (%)” value [6] was 30%. The “Population Fragmented Nuclei (%)” value [6] was 6%, the “Population Healthy Nuclei (%)” value [6] was 84% and the “Population Hoechst High Intensity Objects (%)” value [6] was 3%. For the same compound, the “Population Membrane Permeable-Phenotype (%)” value [6] was 1%, the “Population Mitochondria Different-Phenotype (%)” value [6] was 34% and the “Population Mitotic Cells (%)” value [6] was 69%. The “Population Normal (%)” value [6] was 96%, the “Population Pyknosed Nuclei (%)” value [6] was 9% and the “Population Tubulin-Different-Phenotype (%)” value [6] was 15%. The “Total Cell Count” value [6] was 447, the “Population Apoptotic (%)” value [7] was 44% and the “Population Fragmented Nuclei (%)” value [7] was 9%. For the same compound, the “Population Healthy Nuclei (%)” value [7] was 74%, the “Population Hoechst High Intensity Objects (%)” value [7] was 7% and the “Population Membrane Permeable-Phenotype (%)” value [7] was 0%. For the same compound, the “Population Mitochondria Different-Phenotype (%)” value [7] was 58%, the “Population Mitotic Cells (%)” value [7] was 55% and the “Population Normal (%)” value [7] was 92%. For the same compound, the “Population Pyknosed Nuclei (%)” value [7] was 15%, the “Population Tubulin-Different-Phenotype (%)” value [7] was 38% and the “Total Cell Count” value [7] was 355. For the same compound, the “Population Apoptotic (%)” value [8] was 63%, the “Population Fragmented Nuclei (%)” value [8] was 11% and the “Population Healthy Nuclei (%)” value [8] was 71%. The “Population Hoechst High Intensity Objects (%)” value [8] was 21%, the “Population Mitochondria Different-Phenotype (%)” value [8] was 54% and the “Population Mitotic Cells (%)” value [8] was 36%. The “Population Normal (%)” value [8] was 78%, the “Population Pyknosed Nuclei (%)” value [8] was 17% and the “Population Tubulin-Different-Phenotype (%)” value [8] was 25%. For the same compound, the “Total Cell Count” value [8] was 300, the “Population Apoptotic (%)” value [9] was 25% and the “Population Fragmented Nuclei (%)” value [9] was 13%. The “Population Healthy Nuclei (%)” value [9] was 78%, the “Population Hoechst High Intensity Objects (%)” value [9] was 2% and the “Population Membrane Permeable-Phenotype (%)” value [9] was 0%. The “Population Mitochondria Different-Phenotype (%)” value [9] was 18%, the “Population Mitotic Cells (%)” value [9] was 75% and the “Population Normal (%)” value [9] was 97%. The “Population Pyknosed Nuclei (%)” value [9] was 8%, the “Population Tubulin-Different-Phenotype (%)” value [9] was 13% and the “Total Cell Count” value [9] was 924. For the same compound, the “Population Apoptotic (%)” value [10] was 36%, the “Population Healthy Nuclei (%)” value [10] was 77% and the “Population Hoechst High Intensity Objects (%)” value [10] was 5%. The “Population Membrane Permeable-Phenotype (%)” value [10] was 1%, the “Population Mitochondria Different-Phenotype (%)” value [10] was 23% and the “Population Mitotic Cells (%)” value [10] was 63%. For the same compound, the “Population Normal (%)” value [10] was 94%, the “Population Pyknosed Nuclei (%)” value [10] was 9% and the “Population Tubulin-Different-Phenotype (%)” value [10] was 14%. For the same compound, the “Total Cell Count” value [10] was 590, the “Population Apoptotic (%)” value [11] was 35% and the “Population Fragmented Nuclei (%)” value [11] was 15%. For the same compound, the “Population Healthy Nuclei (%)” value [11] was 73%, the “Population Hoechst High Intensity Objects (%)” value [11] was 4% and the “Population Membrane Permeable-Phenotype (%)” value [11] was 0%. For the same compound, the “Population Mitochondria Different-Phenotype (%)” value [11] was 38%, the “Population Mitotic Cells (%)” value [11] was 64% and the “Population Normal (%)” value [11] was 95%. For the same compound, the “Population Pyknosed Nuclei (%)” value [11] was 11%, the “Population Tubulin-Different-Phenotype (%)” value [11] was 23% and the “Total Cell Count” value [11] was 494. The “Population Apoptotic (%)” value [12] was 43%, the “Population Fragmented Nuclei (%)” value [12] was 13% and the “Population Hoechst High Intensity Objects (%)” value [12] was 10%. The “Population Mitochondria Different-Phenotype (%)” value [12] was 32%, the “Population Mitotic Cells (%)” value [12] was 56% and the “Population Normal (%)” value [12] was 89%. For the same compound, the “Population Pyknosed Nuclei (%)” value [12] was 12%, the “Population Tubulin-Different-Phenotype (%)” value [12] was 18% and the “Total Cell Count” value [12] was 392.
